Test results as given in ChEMBL document CHEMBL3044834, “Novel protoporphyrinogen oxidase inhibitors: 3H-pyrazolo[3,4-d][1,2,3]triazin-4-one derivatives” (J Agric Food Chem, 2008).

Assays:
Assay type in all cases: functional
Digitaria sanguinalis [1] = assay: Herbicidal activity against Digitaria sanguinalis (hairy crabgrass) assessed as inhibition of fresh weed plant weight at 1500 g/ha using pre-emergence treatment protocol
Amaranthus retroflexus [2] = assay: Herbicidal activity against Amaranthus retroflexus assessed as inhibition of fresh weed plant weight at 1500 g/ha using post-emergence treatment protocol
Summary of the method: (§1)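 Test compounds made up as emulsions by dissolving in 100 µL N,N-dimethylformamide, then adding a little Tween 20 and water. For post-emergence, weed seedlings at one leaf and one stem were sprayed at the same rates as the pre-emergence test. Fresh weight was recorded 15 days after treatment and expressed as percent inhibition versus controls. All treatments were run in triplicate.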

Amaranthus retroflexus [3] = assay: Herbicidal activity against Amaranthus retroflexus assessed as inhibition of fresh weed plant weight at 1500 g/ha using pre-emergence treatment protocol
[4] = system: Brassica rapa subsp. oleifera; assay: Herbicidal activity against Brassica rapa subsp. oleifera assessed as inhibition of fresh weed plant weight at 187.5 g/ha using post-emergence treatment protocol; summary of the method: as §1
[5] = system: Brassica rapa subsp. oleifera; assay: Herbicidal activity against Brassica rapa subsp. oleifera assessed as inhibition of fresh weed plant weight at 375 g/ha using post-emergence treatment protocol; summary of the method: as §1
[6] = system: Brassica rapa subsp. oleifera; assay: Herbicidal activity against Brassica rapa subsp. oleifera assessed as inhibition of fresh weed plant weight at 750 g/ha using post-emergence treatment protocol; summary of the method: as §1
[7] = system: Brassica rapa subsp. oleifera; assay: Herbicidal activity against Brassica rapa subsp. oleifera assessed as inhibition of fresh weed plant weight at 93.75 g/ha using pre-emergence treatment protocol
[8] = system: Brassica rapa subsp. oleifera; assay: Herbicidal activity against Brassica rapa subsp. oleifera assessed as inhibition of fresh weed plant weight at 187.5 g/ha using pre-emergence treatment protocol
[9] = system: Brassica rapa subsp. oleifera; assay: Herbicidal activity against Brassica rapa subsp. oleifera assessed as inhibition of fresh weed plant weight at 375 g/ha using pre-emergence treatment protocol
[10] = system: Brassica rapa subsp. oleifera; assay: Herbicidal activity against Brassica rapa subsp. oleifera assessed as inhibition of fresh weed plant weight at 750 g/ha using pre-emergence treatment protocol
Digitaria sanguinalis [11] = assay: Herbicidal activity against Digitaria sanguinalis (hairy crabgrass) assessed as inhibition of fresh weed plant weight at 1500 g/ha using post-emergence treatment protocol; summary of the method: as §1
[12] = system: Brassica rapa subsp. oleifera; assay: Herbicidal activity against Brassica rapa subsp. oleifera assessed as inhibition of fresh weed plant weight at 1500 g/ha using post-emergence treatment protocol; summary of the method: as §1
[13] = system: Brassica rapa subsp. oleifera; assay: Herbicidal activity against Brassica rapa subsp. oleifera assessed as inhibition of fresh weed plant weight at 1500 g/ha using pre-emergence treatment protocol
Echinochloa crus-galli [14] = assay: Herbicidal activity against Echinochloa crus-galli (barnyard grass) assessed as inhibition of fresh weed plant weight at 750 g/ha using pre-emergence treatment protocol
Amaranthus retroflexus [15] = assay: Herbicidal activity against Amaranthus retroflexus assessed as inhibition of fresh weed plant weight at 93.75 g/ha using post-emergence treatment protocol; summary of the method: as §1
Amaranthus retroflexus [16] = assay: Herbicidal activity against Amaranthus retroflexus assessed as inhibition of fresh weed plant weight at 750 g/ha using pre-emergence treatment protocol; summary of the method: as §1
Amaranthus retroflexus [17] = assay: Herbicidal activity against Amaranthus retroflexus assessed as inhibition of fresh weed plant weight at 375 g/ha using pre-emergence treatment protocol
[18] = system: Brassica rapa subsp. oleifera; assay: Herbicidal activity against Brassica rapa subsp. oleifera assessed as inhibition of fresh weed plant weight at 93.75 g/ha using post-emergence treatment protocol; summary of the method: as §1
Digitaria sanguinalis [19] = assay: Herbicidal activity against Digitaria sanguinalis (hairy crabgrass) assessed as inhibition of fresh weed plant weight at 187.5 g/ha using pre-emergence treatment protocol
Digitaria sanguinalis [20] = assay: Herbicidal activity against Digitaria sanguinalis (hairy crabgrass) assessed as inhibition of fresh weed plant weight at 93.75 g/ha using pre-emergence treatment protocol
Amaranthus retroflexus [21] = assay: Herbicidal activity against Amaranthus retroflexus assessed as inhibition of fresh weed plant weight at 187.5 g/ha using post-emergence treatment protocol; summary of the method: as §1
Digitaria sanguinalis [22] = assay: Herbicidal activity against Digitaria sanguinalis (hairy crabgrass) assessed as inhibition of fresh weed plant weight at 750 g/ha using post-emergence treatment protocol; summary of the method: as §1
Amaranthus retroflexus [23] = assay: Herbicidal activity against Amaranthus retroflexus assessed as inhibition of fresh weed plant weight at 187.5 g/ha using pre-emergence treatment protocol
Amaranthus retroflexus [24] = assay: Herbicidal activity against Amaranthus retroflexus assessed as inhibition of fresh weed plant weight at 93.75 g/ha using pre-emergence treatment protocol
Amaranthus retroflexus [25] = assay: Herbicidal activity against Amaranthus retroflexus assessed as inhibition of fresh weed plant weight at 750 g/ha using post-emergence treatment protocol; summary of the method: as §1
Amaranthus retroflexus [26] = assay: Herbicidal activity against Amaranthus retroflexus assessed as inhibition of fresh weed plant weight at 375 g/ha using post-emergence treatment protocol; summary of the method: as §1
Echinochloa crus-galli [27] = assay: Herbicidal activity against Echinochloa crus-galli (barnyard grass) assessed as inhibition of fresh weed plant weight at 750 g/ha using post-emergence treatment protocol; summary of the method: as §1
Echinochloa crus-galli [28] = assay: Herbicidal activity against Echinochloa crus-galli (barnyard grass) assessed as inhibition of fresh weed plant weight at 375 g/ha using post-emergence treatment protocol; summary of the method: as §1
Echinochloa crus-galli [29] = assay: Herbicidal activity against Echinochloa crus-galli (barnyard grass) assessed as inhibition of fresh weed plant weight at 187.5 g/ha using post-emergence treatment protocol; summary of the method: as §1
Echinochloa crus-galli [30] = assay: Herbicidal activity against Echinochloa crus-galli (barnyard grass) assessed as inhibition of fresh weed plant weight at 93.75 g/ha using post-emergence treatment protocol; summary of the method: as §1
Digitaria sanguinalis [31] = assay: Herbicidal activity against Digitaria sanguinalis (hairy crabgrass) assessed as inhibition of fresh weed plant weight at 750 g/ha using pre-emergence treatment protocol
Digitaria sanguinalis [32] = assay: Herbicidal activity against Digitaria sanguinalis (hairy crabgrass) assessed as inhibition of fresh weed plant weight at 375 g/ha using pre-emergence treatment protocol
Digitaria sanguinalis [33] = assay: Herbicidal activity against Digitaria sanguinalis (hairy crabgrass) assessed as inhibition of fresh weed plant weight at 375 g/ha using post-emergence treatment protocol; summary of the method: as §1
Digitaria sanguinalis [34] = assay: Herbicidal activity against Digitaria sanguinalis (hairy crabgrass) assessed as inhibition of fresh weed plant weight at 187.5 g/ha using post-emergence treatment protocol; summary of the method: as §1
Digitaria sanguinalis [35] = assay: Herbicidal activity against Digitaria sanguinalis (hairy crabgrass) assessed as inhibition of fresh weed plant weight at 93.75 g/ha using post-emergence treatment protocol; summary of the method: as §1
Echinochloa crus-galli [36] = assay: Herbicidal activity against Echinochloa crus-galli (barnyard grass) assessed as inhibition of fresh weed plant weight at 375 g/ha using pre-emergence treatment protocol; summary of the method: as §1
Echinochloa crus-galli [37] = assay: Herbicidal activity against Echinochloa crus-galli (barnyard grass) assessed as inhibition of fresh weed plant weight at 187.5 g/ha using pre-emergence treatment protocol; summary of the method: as §1
Echinochloa crus-galli [38] = assay: Herbicidal activity against Echinochloa crus-galli (barnyard grass) assessed as inhibition of fresh weed plant weight at 93.75 g/ha using pre-emergence treatment protocol
Echinochloa crus-galli [39] = assay: Herbicidal activity against Echinochloa crus-galli (barnyard grass) assessed as inhibition of fresh weed plant weight at 1500 g/ha using pre-emergence treatment protocol
Echinochloa crus-galli [40] = assay: Herbicidal activity against Echinochloa crus-galli (barnyard grass) assessed as inhibition of fresh weed plant weight at 1500 g/ha using post-emergence treatment protocol; summary of the method: as §1

Row | SMILES | inhibition at 1500 g/ha (Digitaria sanguinalis [1]) [%] | inhibition at 1500 g/ha (Amaranthus retroflexus [2]) [%] | inhibition at 1500 g/ha (Amaranthus retroflexus [3]) [%] | inhibition at 93.75 g/ha [7] [%] | inhibition at 187.5 g/ha [8] [%] | inhibition at 375 g/ha [9] [%] | inhibition at 750 g/ha [10] [%] | inhibition at 1500 g/ha (Digitaria sanguinalis [11]) [%] | inhibition at 1500 g/ha [12] [%] | inhibition at 1500 g/ha [13] [%] | inhibition at 750 g/ha (Echinochloa crus-galli [14]) [%] | inhibition at 750 g/ha (Amaranthus retroflexus [16]) [%] | inhibition at 375 g/ha (Amaranthus retroflexus [17]) [%] | inhibition at 187.5 g/ha (Digitaria sanguinalis [19]) [%] | inhibition at 93.75 g/ha (Digitaria sanguinalis [20]) [%] | inhibition at 187.5 g/ha (Amaranthus retroflexus [23]) [%] | inhibition at 93.75 g/ha (Amaranthus retroflexus [24]) [%] | inhibition at 750 g/ha (Digitaria sanguinalis [31]) [%] | inhibition at 375 g/ha (Digitaria sanguinalis [32]) [%] | inhibition at 375 g/ha (Echinochloa crus-galli [36]) [%] | other results
1 | C#CCN1C(=O)COc2cc(F)c(-n3nnc4nn(CC=C)cc4c3=O)cc21 | 80.7 | 100 | 100 | 26 | 90.8 | 100 | 100 | 32.7 | 70.9 | 100 | 95.7 | 100 | 100 | 16.3 | 6.1 | 100 | 100 | 67.4 | 24.5 | 49.1 | inhibition at 187.5 g/ha [4]: 0%; inhibition at 375 g/ha [5]: 38.9%; inhibition at 750 g/ha [6]: 50.4%; inhibition at 93.75 g/ha (Amaranthus retroflexus [15]): 30.6%; inhibition at 93.75 g/ha [18]: 0%; inhibition at 187.5 g/ha (Amaranthus retroflexus [21]): 40.5%; inhibition at 750 g/ha (Digitaria sanguinalis [22]): 0%; inhibition at 750 g/ha (Amaranthus retroflexus [25]): 100%; inhibition at 375 g/ha (Amaranthus retroflexus [26]): 48.8%; inhibition at 750 g/ha (Echinochloa crus-galli [27]): 23.6%; inhibition at 375 g/ha (Echinochloa crus-galli [28]): 17.6%; inhibition at 187.5 g/ha (Echinochloa crus-galli [29]): 14.7%; inhibition at 93.75 g/ha (Echinochloa crus-galli [30]): 12.1%; inhibition at 375 g/ha (Digitaria sanguinalis [33]): 0%; inhibition at 187.5 g/ha (Digitaria sanguinalis [34]): 0%; inhibition at 93.75 g/ha (Digitaria sanguinalis [35]): 0%; inhibition at 187.5 g/ha (Echinochloa crus-galli [37]): 13.3%; inhibition at 93.75 g/ha (Echinochloa crus-galli [38]): 3.5%; inhibition at 1500 g/ha (Echinochloa crus-galli [39]): 100%; inhibition at 1500 g/ha (Echinochloa crus-galli [40]): 38.7%
2 | C=CCN1C(=O)COc2cc(F)c(-n3nnc4nn(CC=C)cc4c3=O)cc21 | 90 | 100 | 100 | 51.2 | 95.9 | 100 | 100 | 0 | 95.6 | 100 | 89.7 | 100 | 100 | 16.3 | 6.1 | 100 | 100 | 75.5 | 40.8 | 27.9 | inhibition at 187.5 g/ha [4]: 12.3%; inhibition at 375 g/ha [5]: 60.8%; inhibition at 750 g/ha [6]: 88.5%; inhibition at 93.75 g/ha (Amaranthus retroflexus [15]): 28.9%; inhibition at 93.75 g/ha [18]: 10.2%; inhibition at 187.5 g/ha (Amaranthus retroflexus [21]): 45.5%; inhibition at 750 g/ha (Digitaria sanguinalis [22]): 0%; inhibition at 750 g/ha (Amaranthus retroflexus [25]): 100%; inhibition at 375 g/ha (Amaranthus retroflexus [26]): 83.5%; inhibition at 750 g/ha (Echinochloa crus-galli [27]): 18.1%; inhibition at 375 g/ha (Echinochloa crus-galli [28]): 17.2%; inhibition at 187.5 g/ha (Echinochloa crus-galli [29]): 2.8%; inhibition at 93.75 g/ha (Echinochloa crus-galli [30]): 0%; inhibition at 375 g/ha (Digitaria sanguinalis [33]): 0%; inhibition at 187.5 g/ha (Digitaria sanguinalis [34]): 0%; inhibition at 93.75 g/ha (Digitaria sanguinalis [35]): 0%; inhibition at 187.5 g/ha (Echinochloa crus-galli [37]): 18.2%; inhibition at 93.75 g/ha (Echinochloa crus-galli [38]): 8.2%; inhibition at 1500 g/ha (Echinochloa crus-galli [39]): 100%; inhibition at 1500 g/ha (Echinochloa crus-galli [40]): 30.8%
3 | C#CCN1C(=O)COc2cc(F)c(-n3nnc4c(cnn4C)c3=O)cc21 | 100 | 71.8 | 100 | 47.3 | 77.7 | 95.6 | 97.1 | 39.2 | 45.6 | 98.8 | 100 | 100 | 96.3 | 80 | 26.8 | 66 | 60.2 | 100 | 100 | 94.8 | inhibition at 187.5 g/ha (Echinochloa crus-galli [37]): 48.4%; inhibition at 93.75 g/ha (Echinochloa crus-galli [38]): 47.1%; inhibition at 1500 g/ha (Echinochloa crus-galli [39]): 100%; inhibition at 1500 g/ha (Echinochloa crus-galli [40]): 58.4%
